# Compound activity from PubChem.
# A selection: hits, their analogues and other compounds. The true share with any hit is near 1.8%.
# DAGLB inh – blocks human DAGLB lipase activity | HEK293T DAGLB membrane lysate, EnzChek fluorogenic substrate | inhibition, % at 5.17 µM | 340,000 compounds, 0.059% hits; in the data active means inhibition above about 34%;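 further: 0% = enzyme with vehicle and 100% = wells lacking enzyme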
# Target sequence (Q8NCG7 whole entry, looked up): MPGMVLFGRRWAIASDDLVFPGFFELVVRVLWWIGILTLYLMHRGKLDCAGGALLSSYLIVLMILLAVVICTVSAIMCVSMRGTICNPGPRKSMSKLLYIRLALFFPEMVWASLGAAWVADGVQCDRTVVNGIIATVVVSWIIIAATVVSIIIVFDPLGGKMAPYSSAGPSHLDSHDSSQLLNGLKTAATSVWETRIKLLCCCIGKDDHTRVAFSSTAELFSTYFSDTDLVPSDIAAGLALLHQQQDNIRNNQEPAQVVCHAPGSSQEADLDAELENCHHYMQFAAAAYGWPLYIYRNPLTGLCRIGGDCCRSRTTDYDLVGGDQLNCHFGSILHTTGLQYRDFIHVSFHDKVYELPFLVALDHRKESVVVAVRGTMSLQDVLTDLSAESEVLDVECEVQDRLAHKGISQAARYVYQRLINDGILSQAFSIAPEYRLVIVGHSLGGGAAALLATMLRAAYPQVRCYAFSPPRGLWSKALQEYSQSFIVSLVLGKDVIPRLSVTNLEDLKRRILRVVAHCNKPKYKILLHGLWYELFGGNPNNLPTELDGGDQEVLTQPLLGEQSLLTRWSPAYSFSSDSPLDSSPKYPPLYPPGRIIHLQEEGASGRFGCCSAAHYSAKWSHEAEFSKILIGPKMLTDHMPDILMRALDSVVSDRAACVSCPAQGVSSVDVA
# Cneo AK release – causes C. neoformans cell lysis. adenylate kinase release luminescence, 4 h; normalised: neutral wells 0, clomiphene wells 100. lysis activity, % at 15 µM. 360,000 compounds, 0.2% hits. AID 651654;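 active means mean lysis activity across replicates of at least 80%, whatever share of replicates individually reach that level; inactive means mean lysis activity below 80%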
#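 Material – Cryptococcus neoformans yeast cells · Quantity – 5 × 10^6 yeast cells/mL · Buffer or medium – YPD medium · Compound – single dose · Timing – 4 h static compound exposure, 37 °C, read 1 h post-reagent · Signal – adenylate kinase release luminescence · Read-out basis – lysis from increased AK signal · Benchmarks – Clomiphene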
# MT1-MMP act inh – MT1-MMP (human) activation inhibition | GFP/RFP ratio change, % at 20 µM | HT1080 RFP-PRO-GFP cells, GFP/RFP ratio fluorescence, overnight; percent of plate control window, DMSO zero | 360,000 compounds, 0.061% hits;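 active means GFP/RFP ratio change of at least 30% with cell ATP level not reduced by more than half and red fluorescence within 50% of control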
#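 Material – HT1080 RFP-PRO-GFP cells · Control set – DMSO wells and RFP-L50D-GFP cells · Incubation – overnight cell settling, then overnight compound exposure, 37 °C, 5% CO2 · Compound dosing – single-point 20 µM compound, 1% DMSO · Read-out – GFP/RFP fluorescence ratio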
# SKN-1 inh – inhibitors of C. elegans SKN-1; C. elegans VP596 Pgst-4::GFP/RFP ratio, acrylamide-induced, 24 h; inhibition, % at 21.8 µM; 360,000 compounds, 0.49% hits; AID 624304;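 active means interference check ratio from 0.5 to 1.5 plus GFP to RFP signal ratio inhibition reaching or exceeding a fixed threshold, cut at about 30% in these data, passing the limit was not always enough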
# rRNA inh HTS – inhibits bacterial ribosomal RNA function over humanized ribosomes. E. coli WT GFP vs humanized-ribosome RFP mutants, fluorescence, 24 h; hits give low values; DMSO median 0, no signal -100. GFP signal change (wild-type ribosome), % (test concentration not listed). 350,000 compounds, 1.6% hits;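 active means significant combined selectivity score with lowered wild-type GFP, culture density cut under 30%, mutant RFP and density less affected; inactive means any of these conditions unmet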
# iPSC survival up – enhancers of human iPSC single-cell survival. survival enhancement, % at 20 µM. AID 602274. hiPSC single-cell survival, ATPlite luminescence; 100% = ROCK inhibitor wells, 0% = DMSO. 360,000 compounds, 0.044% hits; in the data active means survival enhancement above about 18%;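 further: cells exposed to compounds for 16 hours before the ATP read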
# The depositor's hits bear a star; . = no result given.
SMILES,DAGLB inh,Cneo AK release,MT1-MMP act inh,SKN-1 inh,rRNA inh HTS,iPSC survival up
C[C@@H]1CCCCO[C@H](CN(C)S(=O)(=O)c2ccccc2)[C@H](C)CN([C@@H](C)CO)C(=O)c2cc(NC(=O)CCC(F)(F)F)ccc2O1,.,0,.,.,-4,.
COc1ccc(CNC(NC(=O)c2ccccc2)(C(F)(F)F)C(F)(F)F)cc1,-7,.,0,-3,-19*,-1
COCC(=O)Nc1ccc2c(c1)C(=O)N(C)[C@H]1CC[C@@H](CC(=O)NCCc3ccncc3)O[C@@H]1CO2,.,2,.,.,.,.
O=C(Nc1ccc(Cl)c(Cl)c1)Nn1cnnc1,2,-6,-2,1,-22*,-1
COc1cc(Cl)ccc1OCc1cc(C(=O)N2CCCCCCC2)no1,-3,1,2,0,8,-1
O=C(N/N=C/C(Cl)=C/c1ccccc1)c1ccccn1,0,.,-3,21,-15*,-1
O=C1C(=Cc2cccs2)CCc2ccccc21,.,.,.,.,-28,.
Cc1cc(C(=O)Nc2sc3c(c2C#N)CCCC3)no1,-2,-4,-1,-5,-31*,-1
CO[C@H](C(=O)N(C)C[C@@H]1OCc2ccccc2-c2c(n(C)c3ccccc23)C(=O)N([C@@H](C)CO)C[C@@H]1C)c1ccccc1,.,-4,.,.,-6,.
O=C(Cc1ccc(F)cc1)N[C@@H]1c2ccccc2CC[C@@H]1O,-2,-1,-2,9,-9,-3
O=C(O)/C=C/C(=O)Nc1nc(-c2ccc3ccccc3c2)cs1,7,.,-3,-11,-34*,0
O=C(Nc1nc2ccccc2s1)c1ccccc1,-1,-10,-2,65*,-37,-1
Cc1c(C(=O)NCCC2=CCCCC2)oc2ccc(S(=O)(=O)N3CCOCC3)cc12,-7,2,-7,37*,.,-1
CCOc1ccc(C2CC=C(C(C)=O)CN2S(=O)(=O)c2ccc(C)cc2)cc1 (stereo not drawn),.,6,2,4,.,3
O=C(CSc1nc2scc(-c3ccccc3)c2c(=O)[nH]1)N1CCCCC1,2,-5,7,-1,-35*,1
CCCNC(=O)N1C[C@@H](C)[C@H](OC)CN(C)C(=O)c2cc(NC(=O)C3CCC3)ccc2OC[C@H]1C,.,.,.,.,2,.
CN(C(=O)COC(=O)c1nc(Cl)c(Cl)c(Cl)c1Cl)C1CCS(=O)(=O)C1 (stereo not drawn),-6,.,-25,-4,-3,42*
C[C@@H](NC(=O)C[C@H]1C=C[C@H](NC(=O)CN2CCOCC2)[C@@H](CO)O1)c1ccccc1,.,8,.,.,2,.
CN1[C@@H]2c3ccc(-c4ccccc4F)c(=O)n3C[C@@H]2[C@@H](CO)[C@@H]1C(=O)NCc1ccncc1,.,-1,.,.,0,.
C[C@H]1CN([C@@H](C)CO)C(=O)c2cc(C#CCN(C)C)cnc2O[C@H]1CN(C)Cc1cccc(F)c1,.,51,.,.,0,.
COc1cc(/C=N/Nc2ncnc3sc4c(c23)CCC4)ccc1O,-2,0,-4,-11,-20*,4
Cc1cc(NC(=S)N(Cc2ccc(Cl)cc2)Cc2ccc(C(=O)O)cc2)ccc1Cl,6,-1,16,11,-58,0
COC(=O)c1cn(C(=O)c2ccc(C)cc2)c2ccccc12,0,.,-2,7,-7,-1
OC[C@H]1[C@H](c2ccc(C#CC3(O)CCCC3)cc2)[C@@H]2CN(Cc3cccnc3)CCCCN12,.,-2,.,.,-3,.
Nc1[nH]c(C(=O)c2ccccc2)c(-c2ccccc2Cl)c1C(=O)c1ccccc1,.,.,2,10,-27*,0
SMILES,DAGLB inh,Cneo AK release,MT1-MMP act inh,SKN-1 inh,rRNA inh HTS,iPSC survival up
O=C(Nc1ccccc1)O/N=C/c1ccc(F)cc1,-3,-1,2,37*,10,0
C[C@@H]1CN([C@H](C)CO)C(=O)c2cc(NC(=O)CCCCCC(=O)Nc3ccccc3N)ccc2O[C@@H]1CN(C)C(=O)Nc1ccccc1,.,.,.,.,0,.
Cc1ccc(S(=O)(=O)N2[C@@H](c3ccc(F)cc3)C(C(=O)O)=CC[C@H]2c2cccc(C)c2)cc1,-2,2,-3,-5,-25*,-2
CN1[C@H](C(=O)N2CCc3ccccc3C2)[C@@H](CO)[C@@H]2Cn3c(ccc(-c4cccnc4)c3=O)[C@@H]21,.,104*,.,.,-2,.
COc1ccc(NC(=O)N[C@@H]2CC[C@H](CCNS(=O)(=O)c3ccccc3F)O[C@@H]2CO)cc1,.,7,.,.,2,.
CN1c2ccc(-c3ccc(F)cc3)cc2[C@@H]2[C@@H](CCN2C(=O)CC2CC2)[C@H]1CO,.,.,.,.,-23,.
C[C@@H]1CN([C@H](C)CO)C(=O)Cc2cc(NC(=O)CCCCCC(=O)Nc3ccccc3N)ccc2O[C@H]1CN(C)C(=O)Nc1ccccc1,.,105*,.,.,-2,.
COc1ccc(CN2C[C@H](C)[C@@H](OC)CN(C)C(=O)c3ccc(NC(=O)c4nc5ccccc5s4)cc3OC[C@@H]2C)cc1,.,-55,.,.,.,.
O=C(O)CC(O)C(=O)O (stereo not drawn),1,-4,10,15,.,-2
O=C(N/N=C/c1ccncc1)c1ccc(COc2cccc3cccnc23)cc1,-1,1,-4,-1,-28*,0
C=CCn1c(SCC(=O)O)nc2sc(CC)cc2c1=O,-2,.,-1,12,3,-1
C[C@@H]1CN(C)C(=O)c2cc([N+](=O)[O-])ccc2O[C@H]1CN(C)C(=O)OC(C)(C)C,.,.,.,.,-1,.
Cc1ccc(-c2nnc(COC(=O)c3ccco3)o2)cc1,-5,0,-2,17,0,0
O=C(Nc1ccc(C(=O)OC[C@@H]2CCCN3CCCC[C@H]23)cc1)c1cccc(Br)c1,2,.,2,-6,-44*,3
CCC(=O)N(C[C@H]1[C@H](c2ccccc2)[C@@H](CO)N1S(C)(=O)=O)C(C)C,.,.,.,.,3,.
C[C@H](CO)N1C[C@H](C)[C@H](CN(C)C(=O)Nc2cccc3ccccc23)Oc2c(NS(=O)(=O)c3cccs3)cccc2C1=O,.,-6,.,.,-3,.
CC(=O)Nc1ccc(C=NNc2nnc(NN=Cc3ccc(NC(C)=O)cc3)c3ccccc23)cc1,-1,.,3,-15,-16*,-6
CCC(=O)N1CC2(CN[C@H](CO)c3c2c2ccc(OC)cc2n3C)C1,.,.,.,.,2,.
CC(C)c1ccccc1NC(=S)NN(Cc1ccccc1)c1ccccc1,-3,231*,-6,23,.,-2
Fc1ccc(Nc2cccc3nccnc23)cc1,6,1,2,45*,.,-1
COc1ccc(C2C(C(C)=O)=C(O)C(=O)N2c2ccc(C)cc2)cc1 (stereo not drawn),4,-2,3,16,-24*,0
Nc1n[nH]c(C2CC2)c1N=Nc1ccc(Cl)c(Cl)c1,.,-1,1,4,-52*,1
Nc1c(C(=O)NCc2ccco2)c2nc3ccccc3nc2n1CCc1ccccc1,2,.,-23,16,-28*,-3
